Measured values: ChEMBL document CHEMBL4513216, “Probing the Open Global Health Chemical Diversity Library for Multistage-Active Starting Points for Next-Generation Antimalarials” (ACS Infect Dis, 2020)

Test: Toxicity liver stage against HepG2, at 10uM
Assay type: cell-based
Set-up: test concentration 10 uM, cell line HepG2-A16-CD81EGFP
Conditions: human, HepG2-A16-CD81EGFP cells; read-out: INHIBITION
Procedure, shortened: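 Uninfected HepG2-A16-CD81EGFP cells, 3 × 10^3 per well, 1536-well, plated on prespotted compound at 10 μM final, parasite-free screening media added to match infected plates; puromycin 10 μM positive, DMSO 0.5% negative; run in parallel with 48 h PbLuc assay at 37 °C, 5% CO2; viability by CellTiter-Glo luminescence, normalized to controls.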

| SMILES | cytotoxicity at 10 µM [%] |
| --- | --- |
| CC(Sc1nc(N)cc(N)n1)c1nc(C(C)(C)C)no1 (configuration not stated) | -5.27 |
| CC[C@H]1CN2CC[C@H]1C[C@@H]2CNC(=O)Nc1ccc(Br)cc1 | 1.08 |
| O=C(NC[C@H]1CCCC[C@H]1O)c1ccc2nc(-c3ccco3)[nH]c2c1 | -5.78 |
| O=C(c1ccc[nH]1)N1CCOC2(COCCN(c3cncnc3)C2)C1 (configuration not stated) | 7.7 |
| Cn1cc(CN2CCC3(CCCN(C(=O)c4cscn4)C3)C2)cn1 (configuration not stated) | 1.71 |
| COCCN1C(=O)CCC12CCCN(c1ncc(F)cn1)CC2 (configuration not stated) | -8.92 |
| CC(C)[C@H](NC(=O)NC1CCS(=O)(=O)C1)C(=O)NCc1ccccc1Cl (some centres not stated) | 5.91 |
| CCOC(=O)CCNC(=O)N1CCN(c2nc3ccccc3n2C)CC1 | 4.88 |
| O=C(NCc1ccccn1)c1nnn(-c2ccc(Br)cc2)n1 | 1.47 |
| Cc1ncsc1CN1C[C@@H]2COC[C@]2(COc2ccc(C#N)cn2)C1 | -25.6 |
| O=C(Nc1cc(-c2ccncc2)no1)C1CCCCC1 | -5.37 |
| O=C(Cn1cc(I)cn1)N1CCc2ccccc2C1 | 11.2 |
| COc1ccccc1N1CC(NC(=O)Cn2cc(C)nn2)CC1=O (configuration not stated) | 11.6 |
| CS(=O)(=O)c1cn[nH]c1C1CCCCN1C(=O)c1ccsc1 (configuration not stated) | -18.6 |
| COCCN1CCC(c2cncc(N(C)C)n2)CC1 | -25.5 |
| O=C(CN1CCS(=O)(=O)CC1)Nc1ccc(N2CCCC2)nc1 | 10.3 |
| O=S(=O)(Cc1cc(-c2ccccc2)no1)CC1CCCO1 (configuration not stated) | 4.7 |
| CC(C)c1nnc2n1CCN(Cc1cccc3c1OCCO3)C2 | -1.26 |
| O=C(Nc1ccc(-c2csnn2)cc1)N1CC[C@H](O)C1 | -4.62 |
| CC(C)c1nnc(CN2CC(n3cccn3)Cc3ccccc32)o1 (configuration not stated) | -146 |
| Cc1cnn(CCNc2cnc3ccccc3n2)c1 | 11.4 |
| O=C(Nc1cnn(-c2ccccc2Cl)c1)NC1CCC(O)CC1 (configuration not stated) | -2.49 |
| Cc1oc(C(=O)Nc2cccc(Cl)c2C)cc1S(N)(=O)=O | 7.46 |

| SMILES | cytotoxicity at 10 µM [%] |
| --- | --- |
| CC(O)CN1CCN(Cc2coc(-c3ccccc3Cl)n2)CC1 (configuration not stated) | -4.73 |
| CCCNC(=O)CNC(=O)CC1CCCc2cc(OC)ccc21 (configuration not stated) | -4.52 |
| COc1ccc2c(c1)CCCC2CC(=O)NCC(=O)O (configuration not stated) | -4.31 |
| Cc1nc(C)c(C(=O)N2CCc3c(Cl)cccc32)o1 | -1.55 |
| Cc1cc(CNC(=O)NCC(O)c2cccc(C(F)(F)F)c2)no1 (configuration not stated) | -6.79 |
| CN(Cc1cc(Br)cn1C)C(=O)c1cscn1 | -0.37 |
| CCc1ncncc1C(=O)NCCNS(=O)(=O)c1ccc(C)cc1 | -5.95 |
| Cc1ccccc1CN(Cc1ccccn1)C(=O)CN(C)C(C)C | -0.675 |
| Cc1c(C(=O)NC2=NCCS2)cnn1-c1ccc(Cl)cc1 | 1.51 |
| O=C(CCc1cccs1)NCC1CCCN1c1cccnn1 (configuration not stated) | -1.9 |
| COc1ccc(C(=O)NCCNC(=O)c2cncnc2C)cc1 | 7.98 |
| CCNS(=O)(=O)C1CCN(C(=O)c2c(F)cc(F)cc2F)C1 (configuration not stated) | 7.43 |
| CC(C)NC(=O)NCc1ccnc(N(C)C)n1 | -3.63 |
| N#Cc1ccc(CNC(=O)C2=NN(c3ccccc3)C(=O)CN2)cc1 | -1.8 |
| c1cnn(CC2CN(Cc3csc(-c4ccsc4)n3)CCO2)c1 (configuration not stated) | 3.23 |
| Cc1ccc(-c2nnc(CN3CCNC(=O)C3)o2)cc1 | -1.26 |
| Cc1cc(NC(=O)NCCc2cccnc2)n(C)n1 | -3.86 |
| CC(Cn1cccn1)NC(=O)Nc1cccnc1 (configuration not stated) | -2.9 |
| Cn1ccnc1-c1cccc(NC(=O)NCCCN2CCOCC2)c1 | -5.01 |
| Cc1ccc(NC(=O)N(CCO)Cc2ccsc2)cc1 | 3.58 |
| O=C(CCNS(=O)(=O)c1ccccc1)N1CCOC(c2ccccc2)C1 (configuration not stated) | 6.6 |
| COc1ccc2cccc(CC(=O)NCc3nccc(N)n3)c2c1 | 0.684 |
| CC(C)Cn1cnnc1C1CCCN1C(=O)c1cc2ccccn2c1 (configuration not stated) | -0.384 |

| SMILES | cytotoxicity at 10 µM [%] |
| --- | --- |
| Cc1ccc(N2CCCC(N(C)c3ncnc4c3CCC4)C2)nn1 (configuration not stated) | 6.86 |
| CCS(=O)(=O)N(C)C1CCN(Cn2ccc(-c3ccc(F)cc3)n2)CC1 | 1.95 |
| Cc1nc(CNC(=O)Nc2ccc(N(C)C)nc2)sc1C | -0.222 |
| Cc1cc(C)n(C2CN(Cc3ccccn3)C2)n1 | -3.67 |
| Cc1nn2c(nc1=O)-c1ccccc1NC2C(=O)O (configuration not stated) | 5.32 |
| CN(Cc1cnccn1)C(=O)Nc1cc(F)cc(N2CCCC2)c1 | 1.8 |
| CN(C)C(=O)C1CSCN1C(=O)CCc1ccco1 (configuration not stated) | -6.53 |
| C=C(C)COCCNC(=O)N1CCc2c(cccc2OC)C1 | 3.55 |
| CC(C)c1nc(CNc2ccc(CNS(C)(=O)=O)cc2)cs1 | 3.82 |
| COc1ccnc(N2CCN(C(=O)c3cnn(C)c3C3CC3)CC2)n1 | -2.88 |
| Cc1ccc(C(=O)NCC2(O)CCOCC2)cc1Br | -1.3 |
| Cn1ccc(NC(=O)Cc2cccc(F)c2)n1 | 1.44 |
| Cc1csc2c(=O)n(CCN3CCNCC3)cnc12 | -3.5 |
| COc1cc(F)ccc1C(C(=O)O)N(C)Cc1ccon1 (configuration not stated) | -5.31 |
| Cc1nc(CNC(=O)CC2C(=O)NCCN2Cc2ccccc2C)n[nH]1 (configuration not stated) | -7.21 |
| COc1cc(C(=O)NCC2CCCN(Cc3ccco3)C2)ccn1 (configuration not stated) | -3.94 |
| CC1(C)OC(=O)N(CC(=O)N2CCC(c3ccccc3Cl)C2)C1=O (configuration not stated) | -21.4 |
| CO[C@H]1CN(Cc2c(C)ccc3ncccc23)CC[C@H]1N | -146 |
| O=C(CCN1CCCCC1)N1CCC(Cc2ccc(CO)cc2)C1 (configuration not stated) | -7.33 |
| Cc1cc(CC(=O)N2CCN(C)[C@@H]3CS(=O)(=O)C[C@@H]32)ccc1F | -3.89 |
| Cc1nc(O)cc(CN2C[C@H](NC(=O)C3CCCC3)[C@@H](C3CC3)C2)n1 | -4.7 |
| O=C(CN1CCCC1c1nc(-c2ccccn2)no1)N1CCNCC1 (configuration not stated) | 9.28 |
| COc1ccc(Cl)cc1C(C(=O)O)N(C)Cc1ccon1 (configuration not stated) | -5.92 |

| SMILES | cytotoxicity at 10 µM [%] |
| --- | --- |
| CC(C)C1CN(c2ncccc2Cl)CCC(=O)N1Cc1ccc(F)cc1 (configuration not stated) | 2.41 |
| CCn1ccnc1CNc1nccc(-c2cn(C)nc2C)n1 | -4.6 |
| CC(C)CN1CC(C(=O)N(C)CCc2cn[nH]c2)CC1=O (configuration not stated) | -4.1 |
| Cn1cc(C(=O)N2CCCN(C3Cc4ccccc4C3)CC2)cn1 | -3.68 |
| CNC(=O)[C@@H]1C[C@H](N)CN1Cc1cc2cc(OC)ccc2nc1O | -6.69 |
| CN1CCCC(c2nc3c([nH]2)CC(C)(C)CNC3=O)C1 (configuration not stated) | 9.01 |
| Cc1csc(S(=O)(=O)N2CCN(C)C3(CCC(=O)N(C)CC3)C2)c1 (configuration not stated) | 1.67 |
| CCCn1ncc(C(=O)NCCc2[nH]nc3c2CCCC3)c1C | -6.63 |
| Cc1[nH]c(=O)[nH]c(=O)c1CC(=O)N1CCCN(CC2CC2)C(C(C)C)C1 (configuration not stated) | -160 |
| CCn1c(N)nc2cc(C(=O)N3CCCOCC3)cnc21 | -8.24 |
| CCNC(=O)[C@@H]1C[C@H](N)CN1c1cc(CC)nc(N(C)C)n1 | -3.08 |
| Cc1cnc(C(=O)N2CCCC(Cn3cc(C4CC4)nn3)C2)cn1 (configuration not stated) | -1.15 |
| COc1ccc(C(=O)N2CC(c3ccncc3)C2)c(OC)c1OC | -1.86 |
| c1ccc(CCN2CCOC(CNc3cccnn3)C2)nc1 (configuration not stated) | -1.56 |
| O=C(CC1CCCCC1)NC1CCCCNC1=O (configuration not stated) | 6.82 |
| c1ccc(OCCCN2CCOC(CNc3cccnn3)C2)cc1 (configuration not stated) | -0.906 |
| COCCN1CCN(CCS(C)(=O)=O)CC1C (configuration not stated) | -1.22 |
| NC(=O)C1CN(C(=O)Nc2ccccc2Oc2ccccc2Cl)CCO1 (configuration not stated) | -10.5 |
| Cc1noc(C2CCCN(C(=O)c3ccc(N(C)C)nc3)C2)n1 (configuration not stated) | -4.69 |
| CCn1cc(CN2CCCN(C(=O)c3cccc(C#N)c3)CC2)cn1 | 0.893 |
| CCOc1ncccc1CNC(=O)NCC(O)c1ccccc1OC (configuration not stated) | -6.85 |
| Cc1nn(C)c(C)c1C1CCCN1C(=O)c1ccc(N(C)C)nn1 (configuration not stated) | -10.6 |
| NC(=O)C1CCN(C(=O)NCCOc2ccc3c(c2)OCO3)C1 (configuration not stated) | -13.3 |

| SMILES | cytotoxicity at 10 µM [%] |
| --- | --- |
| Cc1cnn(CC2CCCN2C(=O)c2cccc(F)c2F)c1 (configuration not stated) | -1.3 |
| CCCc1nc(C)c(C(=O)NCCN2CCOCC2)s1 | -7.75 |
| O=C(c1cn(-c2ccccc2)nn1)N1CCCC(n2cccn2)C1 (configuration not stated) | -7.85 |
| CCn1c(C)nnc1CN(C)C1CCN(CCCSC)C1 (configuration not stated) | -6.21 |
| Cc1nn(C)c(Cl)c1C1CCCN1C(=O)c1ccnc(N(C)C)c1 (configuration not stated) | -6.73 |
| Cc1cc(CN(C)C2CCCN(Cc3noc(C)n3)C2)on1 (configuration not stated) | -5.85 |
| Cc1csc(CNC(=O)Cc2ccc3c(c2)OCCO3)n1 | -1.3 |
| Cc1nnc(N2CCC(NS(C)(=O)=O)CC2)c(C#N)c1C | -5.13 |
| CCn1cnnc1C1CCCN(C(=O)COc2ccc(Cl)cc2)C1 (configuration not stated) | -5.26 |
| Cn1cc(N2C[C@@H]3CN(Cc4ccoc4)C[C@@H]3C2=O)cn1 | -2.93 |
| COc1ccc2c(c1)C1(CCN(Cc3ccccn3)CC1)N(C)CC2 | -150 |
| Cc1nn(C)c(N(C)C)c1CNCc1cccc(CN(C)C)c1 | -3.01 |
| O=C(c1ccco1)N1CCCC12CCN(c1ncccn1)CC2 | 3.23 |
| CN1CCS(=O)(=O)[C@@H]2CCN(C(=O)c3ccccc3)CC[C@@H]21 | -127 |
| CCO[C@H]1CO[C@@]2(CCCN(Cc3scnc3C)C2)C1 | -137 |
| O=C(NC[C@H]1OC[C@@H]2CN(Cc3ccco3)CC[C@@H]21)c1cscn1 | -145 |
| Cc1noc(C)c1CN(C)CC(=O)Nc1ccnn1C(C)C1CC1 (configuration not stated) | -2.82 |
| CSCC(=O)N1C[C@@H]2CC[C@H]1CN(C1Cc3ccccc3C1)C2 | -6.08 |
| O=C(c1ccncc1)N1C[C@H]2CC[C@@H](C1)N(S(=O)(=O)c1cccnc1)C2 | -3.51 |
| O=C(c1cnccn1)N1C[C@H]2CC[C@@H](C1)N(C(=O)CCc1ccsc1)C2 | 3.24 |
